One test concerns Staphylococcus aureus. The test is described as follows: Antimicrobial activity against Staphylococcus aureus by disc diffusion method. The test is classed as functional, organism-based. The method, boiled down: (§1)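 Disk diffusion assay run against a panel of two bacteria (Staphylococcus aureus, Escherichia coli) and four plant-pathogenic fungi (Alternaria brassicae, Fusarium oxysporum, Coniella diplodiella, Physalospora piricola). The positive control was chloramphenicol for the bacterial strains and amphotericin B for the fungal strains.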
On the technique in general: A growth-free zone around the sample is the usual read-out of agar diffusion tests.

The subject of a further test is Alternaria brassicae. The test is described as follows: Antimicrobial activity against Alternaria brassicae by disc diffusion method. It counts as functional. The method, boiled down: as §1
The subject of another test is Escherichia coli. In words: Antimicrobial activity against Escherichia coli by disc diffusion method. The test is classed as functional, organism-based. A digest of the protocol:
as §1

A further test has as its system Fusarium oxysporum. The test is described as follows: Antimicrobial activity against Fusarium oxysporum by disc diffusion method. The test is classed as functional, organism-based. A digest of the protocol: as §1
The subject of the next test is Coniella diplodiella. In words: Antimicrobial activity against Coniella diplodiella by disc diffusion method. The test is classed as functional. The method, boiled down: as §1
The test system of test [1] is Botryosphaeria berengeriana. In words: Antimicrobial activity against Physalospora pyricola by disc diffusion method. It counts as functional, organism-based. A digest of the protocol:
as §1

In another test the test system is A549. The test is described as follows: Cytotoxicity against human A549 cells. The test is classed as functional, cell-based.
Another test has as its system DU-145. The test is described as follows: Cytotoxicity against human DU145 cells. It counts as functional, cell-based.
Another test deals with HepG2. The test is described as follows: Cytotoxicity against human HepG2 cells. The test is classed as functional, cell-based.
The next test concerns MCF7. In words: Cytotoxicity against human MCF7 cells. The test is classed as functional, cell-based.
Another test concerns NCI-H460. In words: Cytotoxicity against human NCI-H460 cells. It counts as functional, cell-based.
The test system of another test is MDA-MB-231. The test is described as follows: Cytotoxicity against human MDA-MB-231 cells. The test is classed as functional, cell-based.
Another test relates to SW1990. The test is described as follows: Cytotoxicity against human SW1990 cells. The test is classed as functional, cell-based.

Activity calls are given as the source filed them. The rule behind the calls is not given here.

For `COc1cc(-c2cc(C)cc(C)c2-c2ccccc2)oc(=O)c1`, the inhibition result (with Staphylococcus aureus; in the test on Alternaria brassicae; in the test on Escherichia coli; in the test with Fusarium oxysporum; in the test with Coniella diplodiella; in test [1]) was “Active” throughout.

For `COc1cc(/C=C/C(C)=C/C(C)=C/c2ccccc2)oc(=O)c1`, the inhibition entry (with Staphylococcus aureus; with Alternaria brassicae; in the test on Escherichia coli; with Fusarium oxysporum; with Coniella diplodiella; in [1]) was “Active” in each case.

Consider `COc1cc(/C=C/C(C)=C/C(C)=C\c2ccccc2)oc(=O)c1`, for which the inhibition result (in the test on Staphylococcus aureus; in the test on Alternaria brassicae; in the test on Escherichia coli; with Fusarium oxysporum; in the test on Coniella diplodiella; in test [1]) was “Active” throughout.

In the case of `COc1cc(/C=C/C(C)=C/C(C)=O)oc(=O)c1`, the inhibition result (with Staphylococcus aureus; with Alternaria brassicae; in the test with Escherichia coli; with Fusarium oxysporum; in the test with Coniella diplodiella; in [1]) was “Active” throughout.

On to `COc1cc(/C=C/C(C)=C\C(C)=C\c2ccccc2)oc(=O)c1`, for which the inhibition result (in the test on Staphylococcus aureus; with Alternaria brassicae; in the test with Escherichia coli; in the test on Fusarium oxysporum; in the test on Coniella diplodiella; in [1]) was “Active” in each case.

Take `COc1cc(\C=C/C(C)=C/C(C)=C/c2ccccc2)oc(=O)c1`: the inhibition entry (with Staphylococcus aureus; with Alternaria brassicae; in the test on Escherichia coli; with Fusarium oxysporum; with Coniella diplodiella; in [1]) was “Active” in each case.

The IC50 is the concentration at which inhibition is half-maximal. Read a high IC50 as weaker potency in that assay. In the case of `COc1cc(/C=C/C(C)=C/C(C)=C/c2ccccc2)oc(=O)c1C` [ASNIPYRONE A], the inhibition result (with Staphylococcus aureus; in the test with Alternaria brassicae; in the test on Escherichia coli; in the test on Fusarium oxysporum; in the test with Coniella diplodiella; in test [1]) was “Active” each time. Further, in the test with A549, inhibition was half-maximal at 62 µM (IC50).

For `O=c1[nH]cc(F)c(=O)[nH]1` [FLUOROURACIL], the IC50 in the test on DU-145 amounted to 3.3 µM; in the test on HepG2, 109 µM; in the test with MCF7, 31 µM; in the test on NCI-H460, 8.5 µM; in the test on MDA-MB-231 it was 59 µM; in the test with A549, 52 µM.

Turning to `COc1cc(-c2cc(C)cc(C)c2-c2ccccc2)oc(=O)c1C` [NIGERAPYRONE B], the inhibition result (in the test on Staphylococcus aureus; with Alternaria brassicae; in the test on Escherichia coli; in the test with Fusarium oxysporum; with Coniella diplodiella; in test [1]) was “Active” throughout. Moreover, the IC50 with HepG2 was 62 µM.

Take `COc1cc(/C=C/C(C)=C/C(C)=O)oc(=O)c1C` [NIGERAPYRONE D]: the inhibition entry (with Staphylococcus aureus; with Alternaria brassicae; in the test on Escherichia coli; in the test with Fusarium oxysporum; with Coniella diplodiella; in test [1]) was “Active” throughout. Also, the IC50 in the test on HepG2 is 81 µM; in the test with MCF7 it was 121 µM; with A549, 81 µM.

Regarding `COc1cc(/C=C/C(C)=O)oc(=O)c1C` [NIGERAPYRONE E], the inhibition result (in the test on Staphylococcus aureus; in the test on Alternaria brassicae; in the test with Escherichia coli; with Fusarium oxysporum; in the test with Coniella diplodiella; in test [1]) was “Active” throughout. Besides, the IC50 in the test with DU-145 was 86 µM; in the test on HepG2, 86 µM; with MCF7, 105 µM; in the test with NCI-H460, 43 µM; in the test on MDA-MB-231 it was 48 µM; in the test on SW1990, 38 µM. Also, the midpoint of inhibition in the test on A549, the IC50, lay at 43 µM.

The record behind these values is ChEMBL document CHEMBL1821629, “Nigerapyrones A-H, α-pyrone derivatives from the marine mangrove-derived endophytic fungus Aspergillus niger MA-132” (J Nat Prod, 2011).
